# Source: ChEMBL document CHEMBL3877264, “Quinolidene-rhodanine conjugates: Facile synthesis and biological evaluation” (Eur J Med Chem, 2017)
# Tests used:
# Assay type in all cases: functional
# Escherichia coli [1] = experiment: Growth inhibition of Escherichia coli NCIM 2688 at 3 ug/ml measured after 8 hrs relative to control; details: NCIM 2688, 8 h, read-out: GI
# Procedure, shortened: (§1)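 Bacteria grown in LB at 37 °C and 180 rpm to OD 1. Compounds added to wells, then 0.1% inoculum of 1 OD culture (620 nm). Growth read as OD at 620 nm after 8 h for gram-negative and after 12 h for gram-positive strains.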
# Candida albicans = experiment: Antifungal activity against Candida albicans NCIM 3471 by standard agar method
# Procedure, shortened: (§2)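 MICs determined by standard agar method; DMSO as solvent control.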
# Bacillus subtilis [2] = experiment: Growth inhibition of Bacillus subtilis NCIM 2079 at 10 ug/ml measured after 12 hrs relative to control; details: NCIM 2079, 12 h, read-out: GI; procedure, shortened: as §1
# [3] = Antifungal activity against Cryptococcus neoformans NCIM 576 by standard agar method; procedure, shortened: as §2
# Escherichia coli [4] = experiment: Growth inhibition of Escherichia coli NCIM 2688 at 10 ug/ml measured after 8 hrs relative to control; details: NCIM 2688, 8 h, read-out: GI; procedure, shortened: as §1
# Staphylococcus aureus [5] = experiment: Growth inhibition of Staphylococcus aureus NCIM 2010 at 30 ug/ml measured after 12 hrs relative to control; details: NCIM 2010, 12 h, read-out: GI; procedure, shortened: as §1
# Bacillus subtilis [6] = experiment: Growth inhibition of Bacillus subtilis NCIM 2079 at 30 ug/ml measured after 12 hrs relative to control; details: NCIM 2079, 12 h, read-out: GI; procedure, shortened: as §1
# Bacillus subtilis [7] = experiment: Antibacterial activity against Bacillus subtilis NCIM 2079 measured after 12 hrs; details: NCIM 2079, 12 h; procedure, shortened: as §1
# Escherichia coli [8] = experiment: Antibacterial activity against Escherichia coli NCIM 2688 measured after 8 hrs; details: NCIM 2688, 8 h; procedure, shortened: as §1
# Aspergillus niger = experiment: Antifungal activity against Aspergillus niger NCIM 1196 by standard agar method; procedure, shortened: as §2
# Pseudomonas fluorescens [9] = experiment: Antibacterial activity against Pseudomonas fluorescens NCIM 2036 measured after 8 hrs; details: NCIM 2036, 8 h; procedure, shortened: as §1
# Pseudomonas fluorescens [10] = experiment: Growth inhibition of Pseudomonas fluorescens NCIM 2036 at 10 ug/ml measured after 8 hrs relative to control; details: NCIM 2036, 8 h, read-out: GI; procedure, shortened: as §1
# [11] = test system: Mycobacterium tuberculosis; experiment: Growth inhibition of Mycobacterium bovis BCG ATCC 35743 at dormant stage at 10 ug/ml measured after 12 days by nitrate reductase dye based two fold dilution method relative to control; details: BCG str. ATCC 35743, 288 h, read-out: GI
# Procedure, shortened: (§3)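 M. bovis BCG was grown in Dubos medium and assayed in Mycobacterium pheli minimal medium (pH 6.6), with compounds from DMSO stocks. Incubation lasted 8 days for active and 12 days for dormant cultures. Viability was read by nitrate reductase at 540 nm against cell-free blanks, with vehicle set as 100% growth. Primary screen was at 30, 10 and 3 µg/ml, in triplicate, mean ± SD. MIC was taken from dose-response curves.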
# [12] = test system: Mycobacterium tuberculosis; experiment: Growth inhibition of Mycobacterium bovis BCG ATCC 35743 at dormant stage measured after 12 days by nitrate reductase dye based two fold dilution method; details: BCG str. ATCC 35743, 288 h; procedure, shortened: as §3
# [13] = Antifungal activity against Fusarium oxysporum NCIM 1332 by standard agar method; procedure, shortened: as §2
# [14] = test system: Mycobacterium tuberculosis; experiment: Growth inhibition of Mycobacterium tuberculosis H37Ra ATCC 25177 at dormant stage measured after 12 days by XTT dye based two fold dilution method; details: H37Ra ATCC 25177, 288 h
# Procedure, shortened: (§4)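 MTB H37Ra was grown in Dubos medium, then exposed in Mycobacterium pheli minimal medium (pH 6.6) to compounds dissolved in DMSO. The assay ended on day 8 (active) or day 12 (dormant). Viable cells were measured by XTT reduction menadione assay at 470 nm, blank-corrected, relative to vehicle control. Triplicates were expressed as mean ± SD. MIC came from dose-response curves.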
# [15] = test system: Mycobacterium tuberculosis; experiment: Growth inhibition of Mycobacterium tuberculosis H37Ra ATCC 25177 at active stage measured after 8 days by XTT dye based two fold dilution method; details: H37Ra ATCC 25177, 192 h; procedure, shortened: as §4
# Escherichia coli [16] = experiment: Growth inhibition of Escherichia coli NCIM 2688 at 30 ug/ml measured after 8 hrs relative to control; details: NCIM 2688, 8 h, read-out: GI; procedure, shortened: as §1
# Staphylococcus aureus [17] = experiment: Growth inhibition of Staphylococcus aureus NCIM 2010 at 10 ug/ml measured after 12 hrs relative to control; details: NCIM 2010, 12 h, read-out: GI; procedure, shortened: as §1
# [18] = test system: Mycobacterium tuberculosis; experiment: Growth inhibition of Mycobacterium bovis BCG ATCC 35743 at dormant stage at 30 ug/ml measured after 12 days by nitrate reductase dye based two fold dilution method relative to control; details: BCG str. ATCC 35743, 288 h, read-out: GI; procedure, shortened: as §3
# [19] = test system: Mycobacterium tuberculosis; experiment: Growth inhibition of Mycobacterium bovis BCG ATCC 35743 at active stage measured after 8 days by nitrate reductase dye based two fold dilution method; details: BCG str. ATCC 35743, 192 h; procedure, shortened: as §3
# [20] = test system: Mycobacterium tuberculosis; experiment: Growth inhibition of Mycobacterium bovis BCG ATCC 35743 at dormant stage at 3 ug/ml measured after 12 days by nitrate reductase dye based two fold dilution method relative to control; details: BCG str. ATCC 35743, 288 h, read-out: GI; procedure, shortened: as §3
# Staphylococcus aureus [21] = experiment: Growth inhibition of Staphylococcus aureus NCIM 2010 at 3 ug/ml measured after 12 hrs relative to control; details: NCIM 2010, 12 h, read-out: GI; procedure, shortened: as §1
# Staphylococcus aureus [22] = experiment: Antibacterial activity against of Staphylococcus aureus NCIM 2010 measured after 12 hrs; details: NCIM 2010, 12 h; procedure, shortened: as §1
# Bacillus subtilis [23] = experiment: Growth inhibition of Bacillus subtilis NCIM 2079 at 3 ug/ml measured after 12 hrs relative to control; details: NCIM 2079, 12 h, read-out: GI; procedure, shortened: as §1
# Pseudomonas fluorescens [24] = experiment: Growth inhibition of Pseudomonas fluorescens NCIM 2036 at 3 ug/ml measured after 8 hrs relative to control; details: NCIM 2036, 8 h, read-out: GI; procedure, shortened: as §1
# Pseudomonas fluorescens [25] = experiment: Growth inhibition of Pseudomonas fluorescens NCIM 2036 at 30 ug/ml measured after 8 hrs relative to control; details: NCIM 2036, 8 h, read-out: GI; procedure, shortened: as §1
# Aspergillus flavus = experiment: Antifungal activity against Aspergillus flavus NCIM 539 by standard agar method; procedure, shortened: as §2
Compound,inhibition of growth at 3 µg/mL (Escherichia coli [1]) [%],MIC (Candida albicans) [µg/mL],inhibition of growth at 10 µg/mL (Bacillus subtilis [2]) [%],MIC [3] [µg/mL],inhibition of growth at 10 µg/mL (Escherichia coli [4]) [%],inhibition of growth at 30 µg/mL (Staphylococcus aureus [5]) [%],inhibition of growth at 30 µg/mL (Bacillus subtilis [6]) [%],MIC (Bacillus subtilis [7]) [µg/mL],MIC (Escherichia coli [8]) [µg/mL],MIC (Pseudomonas fluorescens [9]) [µg/mL],inhibition of growth at 10 µg/mL (Pseudomonas fluorescens [10]) [%],inhibition of growth at 10 µg/mL [11] [%],IC50 [12] [µg/mL],IC90 [12] [µg/mL],IC50 [14] [µg/mL],IC90 [14] [µg/mL],IC50 [15] [µg/mL],IC90 [15] [µg/mL],inhibition of growth at 30 µg/mL (Escherichia coli [16]) [%],MIC (Staphylococcus aureus [22]) [µg/mL],further results
Cc1ccc2nc(Cl)c(/C=C3\SC(=S)N(CC(=O)O)C3=O)cc2c1,-1.08,125,-6.38,125,0.409,-5.17,1.48,> 30,> 30,> 30,-7.54,13.5,> 30,> 30,> 30,> 30,> 30,> 30,-6.72,> 30,MIC (Aspergillus niger): 175 µg/mL; MIC [13]: 150 µg/mL; inhibition of growth at 10 µg/mL (Staphylococcus aureus [17]): -6.18%; inhibition of growth at 30 µg/mL [18]: -0.24%; IC50 [19]: > 30 µg/mL; IC90 [19]: > 30 µg/mL; inhibition of growth at 3 µg/mL [20]: 14.9%; inhibition of growth at 3 µg/mL (Staphylococcus aureus [21]): 0.77%; inhibition of growth at 3 µg/mL (Bacillus subtilis [23]): -24.1%; inhibition of growth at 3 µg/mL (Pseudomonas fluorescens [24]): -67.2%; inhibition of growth at 30 µg/mL (Pseudomonas fluorescens [25]): 13.2%; MIC (Aspergillus flavus): 150 µg/mL
COc1ccc2nc(Cl)c(/C=C3\SC(=S)N(CC(=O)O)C3=O)cc2c1,-23.7,150,-37.3,150,-19.5,-35.7,-33.3,> 30,> 30,> 30,0.664,27.3,> 30,> 30,> 30,> 30,> 30,> 30,-50.9,> 30,MIC [13]: 125 µg/mL; inhibition of growth at 10 µg/mL (Staphylococcus aureus [17]): -25.4%; inhibition of growth at 30 µg/mL [18]: 32%; IC50 [19]: > 30 µg/mL; IC90 [19]: > 30 µg/mL; inhibition of growth at 3 µg/mL [20]: 6.02%; inhibition of growth at 3 µg/mL (Staphylococcus aureus [21]): -29.3%; inhibition of growth at 3 µg/mL (Bacillus subtilis [23]): -37%; inhibition of growth at 3 µg/mL (Pseudomonas fluorescens [24]): -4.12%; inhibition of growth at 30 µg/mL (Pseudomonas fluorescens [25]): -6.43%; MIC (Aspergillus flavus): 200 µg/mL
NC[C@H]1O[C@H](O[C@H]2[C@H](O)[C@@H](O[C@H]3O[C@H](CO)[C@@H](O)[C@H](N)[C@H]3O)[C@H](N)C[C@@H]2N)[C@H](O)[C@@H](O)[C@@H]1O [KANAMYCIN],–,–,–,–,–,–,–,0.25,0.67,0.012,–,–,–,–,–,–,–,–,–,16,–
O=C(O)CCN1C(=O)/C(=C/c2cc3cc(Cl)ccc3nc2Cl)SC1=S,20.6,200,-1.12,150,27.1,-65.7,0.333,> 30,> 30,> 30,6.58,25.7,> 30,> 30,> 30,> 30,> 30,> 30,37.3,> 30,MIC (Aspergillus niger): 200 µg/mL; inhibition of growth at 10 µg/mL (Staphylococcus aureus [17]): -36.7%; inhibition of growth at 30 µg/mL [18]: 56.5%; IC50 [19]: > 30 µg/mL; IC90 [19]: > 30 µg/mL; inhibition of growth at 3 µg/mL [20]: 13.7%; inhibition of growth at 3 µg/mL (Staphylococcus aureus [21]): -7.27%; inhibition of growth at 3 µg/mL (Bacillus subtilis [23]): 1.91%; inhibition of growth at 3 µg/mL (Pseudomonas fluorescens [24]): 3.17%; inhibition of growth at 30 µg/mL (Pseudomonas fluorescens [25]): -10%; MIC (Aspergillus flavus): 100 µg/mL
